Source: ChEMBL document CHEMBL1151705, “Novel azalides derived from 16-membered macrolides. Part II: Isolation of the linear 9-formylcarboxylic acid and its sequential macrocyclization with an amino alcohol or an azidoamine” (2008)
In brackets after ≈: the same amount, converted by molar mass.

Columns and labels:
Type in all cases: functional
[1] = test system: Streptococcus pneumoniae; test: Antimicrobial activity against Streptococcus pneumoniae 8 expressing inducible ermB after 20 hrs by agar dilution method; conditions: Streptococcus pneumoniae, 20 h; read-out: MIC
Summary of the method: (§1)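 Streptococci, H. influenzae and M. catarrhalis were precultured on blood agar plates. Suspensions of about 10⁶ CFU/ml were inoculated onto sensitivity disk agar supplemented with 5% horse blood and incubated at 37 °C for 20 h. MIC was read as the lowest drug concentration with no visible growth.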

[2] = test system: Streptococcus pneumoniae; test: Antimicrobial activity against Streptococcus pneumoniae 9 expressing mefA after 20 hrs by agar dilution method; conditions: Streptococcus pneumoniae, 20 h; read-out: MIC; summary of the method: as §1
[3] = test system: Streptococcus pneumoniae; test: Antimicrobial activity against Streptococcus pneumoniae 10 expressing mefA after 20 hrs by agar dilution method; conditions: Streptococcus pneumoniae, 20 h; read-out: MIC; summary of the method: as §1
[4] = test system: Streptococcus pyogenes; test: Antimicrobial activity against drug-susceptible Streptococcus pyogenes 1 after 20 hrs by agar dilution method; conditions: Streptococcus pyogenes, 20 h; read-out: MIC; summary of the method: as §1
[5] = test system: Streptococcus pyogenes; test: Antimicrobial activity against Streptococcus pyogenes 2 constitutively expressing ermB after 20 hrs by agar dilution method; summary of the method: as §1
[6] = test system: Streptococcus pyogenes; test: Antimicrobial activity against Streptococcus pyogenes 3 expressing mefA after 20 hrs by agar dilution method; conditions: Streptococcus pyogenes, 20 h; read-out: MIC; summary of the method: as §1
[7] = test system: Moraxella catarrhalis; test: Antimicrobial activity against drug-susceptible Moraxella catarrhalis 1 after 20 hrs by agar dilution method; conditions: Moraxella catarrhalis, 20 h; read-out: MIC; summary of the method: as §1
[8] = test system: Moraxella catarrhalis; test: Antimicrobial activity against drug-susceptible Moraxella catarrhalis 2 after 20 hrs by agar dilution method; conditions: Moraxella catarrhalis, 20 h; read-out: MIC; summary of the method: as §1
[9] = test system: Haemophilus influenzae; test: Antimicrobial activity against drug-susceptible Haemophilus influenzae 1 after 20 hrs by agar dilution method; conditions: Haemophilus influenzae, 20 h; read-out: MIC; summary of the method: as §1
[10] = test system: Haemophilus influenzae; test: Antimicrobial activity against drug-susceptible Haemophilus influenzae 2 after 20 hrs by agar dilution method; conditions: Haemophilus influenzae, 20 h; read-out: MIC; summary of the method: as §1
[11] = test system: Haemophilus influenzae; test: Antimicrobial activity against drug-susceptible Haemophilus influenzae 3 after 20 hrs by agar dilution method; conditions: Haemophilus influenzae, 20 h; read-out: MIC; summary of the method: as §1
[12] = test system: Haemophilus influenzae; test: Antimicrobial activity against drug-susceptible Haemophilus influenzae 4 after 20 hrs by agar dilution method; conditions: Haemophilus influenzae, 20 h; read-out: MIC; summary of the method: as §1
[13] = test system: Staphylococcus aureus; test: Antimicrobial activity against drug-susceptible Staphylococcus aureus 209P JC-1 after 20 hrs by agar dilution method; conditions: Staphylococcus aureus, 209P, 20 h; read-out: MIC
Summary of the method: (§2)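 Agar dilution MIC. S. aureus seed culture was grown in sensitivity test broth. Cell suspension (about 10⁶ CFU/ml) was inoculated onto sensitivity disk agar with 5% horse blood and incubated at 37 °C for 20 h. MIC was the lowest drug concentration that prevented visible growth.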

[14] = test system: Staphylococcus aureus; test: Antimicrobial activity against drug-susceptible Staphylococcus aureus 2 after 20 hrs by agar dilution method; conditions: Staphylococcus aureus, 20 h; read-out: MIC; summary of the method: as §2
[15] = test system: Staphylococcus aureus; test: Antimicrobial activity against drug-susceptible Staphylococcus aureus 3 after 20 hrs by agar dilution method; conditions: Staphylococcus aureus, 20 h; read-out: MIC; summary of the method: as §2
[16] = test system: Staphylococcus aureus; test: Antimicrobial activity against Staphylococcus aureus 4 constitutively expressing ermA after 20 hrs by agar dilution method; summary of the method: as §2
[17] = test system: Staphylococcus aureus; test: Antimicrobial activity against Staphylococcus aureus 5 expressing inducible ermB after 20 hrs by agar dilution method; conditions: Staphylococcus aureus, 20 h; read-out: MIC; summary of the method: as §2
[18] = test system: Streptococcus pneumoniae; test: Antimicrobial activity against drug-susceptible Streptococcus pneumoniae DP1 Type1 after 20 hrs by agar dilution method; conditions: Streptococcus pneumoniae, 20 h; read-out: MIC; summary of the method: as §1
[19] = test system: Streptococcus pneumoniae; test: Antimicrobial activity against drug-susceptible Streptococcus pneumoniae 2 after 20 hrs by agar dilution method; conditions: Streptococcus pneumoniae, 20 h; read-out: MIC; summary of the method: as §1
[20] = test system: Streptococcus pneumoniae; test: Antimicrobial activity against drug-susceptible Streptococcus pneumoniae 3 after 20 hrs by agar dilution method; conditions: Streptococcus pneumoniae, 20 h; read-out: MIC; summary of the method: as §1
[21] = test system: Streptococcus pneumoniae; test: Antimicrobial activity against Streptococcus pneumoniae 4 constitutively expressing ermB after 20 hrs by agar dilution method; conditions: Streptococcus pneumoniae, 20 h; read-out: MIC; summary of the method: as §1
[22] = test system: Streptococcus pneumoniae; test: Antimicrobial activity against Streptococcus pneumoniae 5 constitutively expressing ermB/mefA after 20 hrs by agar dilution method; conditions: Streptococcus pneumoniae, 20 h; read-out: MIC; summary of the method: as §1
[23] = test system: Streptococcus pneumoniae; test: Antimicrobial activity against Streptococcus pneumoniae 6 constitutively expressing ermB after 20 hrs by agar dilution method; conditions: Streptococcus pneumoniae, 20 h; read-out: MIC; summary of the method: as §1
[24] = test system: Streptococcus pneumoniae; test: Antimicrobial activity against Streptococcus pneumoniae 7 expressing inducible ermB after 20 hrs by agar dilution method; conditions: Streptococcus pneumoniae, 20 h; read-out: MIC; summary of the method: as §1
[25] = test system: Staphylococcus aureus; test: Antimicrobial activity against Staphylococcus aureus 6 expressing inducible ermB after 20 hrs by agar dilution method; summary of the method: as §2

Structure (SMILES) | MIC [1] [µg/mL] | MIC [2] [µg/mL] | MIC [3] [µg/mL] | MIC [4] [µg/mL] | MIC [5] [µg/mL] | MIC [6] [µg/mL] | MIC [7] [µg/mL] | MIC [8] [µg/mL] | MIC [9] [µg/mL] | MIC [10] [µg/mL] | MIC [11] [µg/mL] | MIC [12] [µg/mL] | MIC [13] [µg/mL] | MIC [14] [µg/mL] | MIC [15] [µg/mL] | MIC [16] [µg/mL] | MIC [17] [µg/mL] | MIC [18] [µg/mL] | MIC [19] [µg/mL] | MIC [20] [µg/mL] | further results
CCOC(=O)[C@H]1[C@H](C)O[C@@H](O[C@H]2[C@H](N(C)C)[C@@H](O)[C@H](O[C@H]3[C@@H](CC=O)C[C@@H](C)[C@@H](O)CN(C)CCC[C@H](C/C=C/c4ccc5ccccc5c4)OC(=O)C[C@@H](OC(=O)CC)[C@@H]3OC)O[C@@H]2C)C[C@@]1(C)O | 8 (≈ 8.12 µM) | 0.13 (≈ 0.132 µM) | 0.13 (≈ 0.132 µM) | 0.25 (≈ 0.254 µM) | 32 (≈ 32.5 µM) | 1 (≈ 1.01 µM) | 2 (≈ 2.03 µM) | 2 (≈ 2.03 µM) | 32 (≈ 32.5 µM) | 8 (≈ 8.12 µM) | 16 (≈ 16.2 µM) | 16 (≈ 16.2 µM) | 0.5 (≈ 0.507 µM) | 2 (≈ 2.03 µM) | 0.5 (≈ 0.507 µM) | 64 (≈ 65 µM) | 0.5 (≈ 0.507 µM) | 0.06 (≈ 0.0609 µM) | 0.06 (≈ 0.0609 µM) | 0.13 (≈ 0.132 µM) | MIC [21]: 32 µg/mL (≈ 32.5 µM); MIC [22]: 32 µg/mL (≈ 32.5 µM); MIC [23]: 32 µg/mL (≈ 32.5 µM); MIC [24]: 8 µg/mL (≈ 8.12 µM); MIC [25]: 1 µg/mL (≈ 1.01 µM)
CCOC(=O)[C@H]1[C@H](C)O[C@@H](O[C@H]2[C@H](N(C)C)[C@@H](O)[C@H](O[C@H]3[C@@H](CC=O)C[C@@H](C)[C@@H](O)CN(C)CCC[C@H](CCCc4cnc5ccccc5c4)OC(=O)C[C@@H](OC(=O)CC)[C@@H]3OC)O[C@@H]2C)C[C@@]1(C)O | 4 (≈ 4.05 µM) | 0.015 (≈ 0.0152 µM) | 0.015 (≈ 0.0152 µM) | 0.015 (≈ 0.0152 µM) | > 128 | 0.13 (≈ 0.132 µM) | 1 (≈ 1.01 µM) | 1 (≈ 1.01 µM) | 32 (≈ 32.4 µM) | 2 (≈ 2.02 µM) | 8 (≈ 8.1 µM) | 8 (≈ 8.1 µM) | 0.13 (≈ 0.132 µM) | 0.25 (≈ 0.253 µM) | 0.13 (≈ 0.132 µM) | > 128 | 0.13 (≈ 0.132 µM) | < 0.008 | 0.015 (≈ 0.0152 µM) | < 0.008 | MIC [21]: 128 µg/mL (≈ 130 µM); MIC [22]: 128 µg/mL (≈ 130 µM); MIC [23]: 128 µg/mL (≈ 130 µM); MIC [24]: 4 µg/mL (≈ 4.05 µM); MIC [25]: 0.25 µg/mL (≈ 0.253 µM)
CCOC(=O)[C@H]1[C@H](C)O[C@@H](O[C@H]2[C@H](N(C)C)[C@@H](O)[C@H](O[C@H]3[C@@H](CC=O)C[C@@H](C)[C@@H](O)CN(C)CCC[C@H](C/C=C/c4cccc5ccccc45)OC(=O)C[C@@H](OC(=O)CC)[C@@H]3OC)O[C@@H]2C)C[C@@]1(C)O | 2 (≈ 2.03 µM) | 0.06 (≈ 0.0609 µM) | 0.06 (≈ 0.0609 µM) | 0.25 (≈ 0.254 µM) | 64 (≈ 65 µM) | 1 (≈ 1.01 µM) | 2 (≈ 2.03 µM) | 2 (≈ 2.03 µM) | 64 (≈ 65 µM) | 16 (≈ 16.2 µM) | 16 (≈ 16.2 µM) | 16 (≈ 16.2 µM) | 1 (≈ 1.01 µM) | 2 (≈ 2.03 µM) | 0.5 (≈ 0.507 µM) | > 128 | 0.5 (≈ 0.507 µM) | 0.06 (≈ 0.0609 µM) | 0.13 (≈ 0.132 µM) | 0.06 (≈ 0.0609 µM) | MIC [21]: 64 µg/mL (≈ 65 µM); MIC [22]: 64 µg/mL (≈ 65 µM); MIC [23]: 64 µg/mL (≈ 65 µM); MIC [24]: 4 µg/mL (≈ 4.06 µM); MIC [25]: 1 µg/mL (≈ 1.01 µM)
